Experimental findings from ChEMBL document CHEMBL3045405, “Enantioselective oxidative damage of chiral pesticide dichlorprop to maize” (J Agric Food Chem, 2011) are described below.

For data set [1], the system named is Zea mays. Description: Induction of hydroxyl radical production in Zea mays (maize) root assessed as ROS adducts formation at 1 mg/L measured after 3 days by EPR analysis. Type of data set: organism-based. The following applies: in vivo, 72 h. Put shortly:
(§1)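 Roots of maize exposed for 3 days were rinsed in ice-cold 0.1 M CaCl2. Under nitrogen, 0.5 g was homogenized with 1.0 mL of fresh 100 mM PBN in DMSO, incubated 37 °C for 15 min, and centrifuged 4500 rpm, 3 min, 4 °C. Signal expressed relative to control.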

The subject of data set [2] is Zea mays. Put plainly: Induction of SOD activity in Zea mays (maize) root at 0.02 mg/L measured after 3 days. Type of data set: organism-based. Conditions: in vivo, 72 h. A digest of the protocol: (§2)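 Maize roots after 3 days' exposure to DCPP enantiomers (0–1.0 mg L-1, test solutions renewed daily). Fresh roots (1.0 g) homogenized on ice in 0.05 M sodium phosphate buffer pH 7.8 with 1% (w/v) polyvinylpyrrolidone, then centrifuged 10 000 rpm, 10 min, 4 °C. The supernatant was used for enzyme assays, with protein by Bradford (BSA standard). Mean ± SEM of three replicate cultures.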

Data set [3] can be described thus: Phytotoxicity against Zea mays (maize) assessed as inhibition of root length at 0.05 mg/L and at 25 degC/20 degC day/night temperature 14 hr photoperiod for 3 days. Type of data set: organism-based. The following applies: in vivo. A digest of the protocol: (§3)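 Maize seeds were surface-sterilized in 3% H2O2 for 10 min and germinated on moist filter paper at 27 °C in the dark. Seedlings were exposed to (rac)-, (S)- or (R)-DCPP in sterile deionized water (0–1.0 mg L-1), with solutions renewed daily, at 80% relative humidity and repositioned daily. Fresh weight, root length and shoot height were compared with the water control after 3 days.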

A short description of data set [4]: Phytotoxicity against Zea mays (maize) assessed as inhibition of root length at 1 mg/L and at 25 degC/20 degC day/night temperature 14 hr photoperiod for 3 days. Type of data set: organism-based. The following applies: in vivo. A digest of the protocol:
as §3

Data set [5] in a line: Phytotoxicity against Zea mays (maize) assessed as inhibition of shoot height at 1 mg/L and at 25 degC/20 degC day/night temperature 14 hr photoperiod for 3 days. Type of data set: organism-based. The following applies: in vivo. A digest of the protocol:
as §3

A short description of data set [6]: Phytotoxicity against Zea mays (maize) assessed as inhibition of shoot height at 0.5 mg/L and at 25 degC/20 degC day/night temperature 14 hr photoperiod for 3 days. Type of data set: organism-based. Conditions: in vivo. A digest of the protocol: as §3
Data set [7] is described as follows: Phytotoxicity against Zea mays (maize) assessed as inhibition of shoot height at 0.02 mg/L and at 25 degC/20 degC day/night temperature 14 hr photoperiod for 3 days. Type of data set: organism-based. The following applies: in vivo. Put shortly:
as §3

Data set [8] in a line: Phytotoxicity against Zea mays (maize) assessed as inhibition of root length at 0.1 mg/L and at 25 degC/20 degC day/night temperature 14 hr photoperiod for 3 days. The following applies: in vivo. Type of data set: organism-based. Put shortly: as §3
Data set [9] in a line: Phytotoxicity against Zea mays (maize) assessed as inhibition of seed germination at 0.5 mg/L and at 27 degC in the dark for 3 days. Conditions: in vivo.
Data set [10] can be described thus: Phytotoxicity against Zea mays (maize) assessed as inhibition of seed germination at 1 mg/L and at 27 degC in the dark for 3 days. The following applies: in vivo.
Data set [11] in a line: Phytotoxicity against Zea mays (maize) assessed as inhibition of seed germination at 0.02 mg/L and at 27 degC in the dark for 3 days. The following applies: in vivo.
A short description of data set [12]: Phytotoxicity against Zea mays (maize) assessed as inhibition of fresh weight at 0.02 mg/L and at 25 degC/20 degC day/night temperature 14 hr photoperiod for 3 days. Type of data set: organism-based. The following applies: in vivo. Put shortly: as §3
In data set [13] the test system is Zea mays. Description: Induction of hydroxyl radical production in Zea mays (maize) root assessed as PBN adducts formation at 1 mg/L measured after 3 days by EPR analysis. Type of data set: organism-based. The following applies: in vivo, 72 h. Put shortly: as §1
The nature of data set [14]: Phytotoxicity against Zea mays (maize) assessed as inhibition of shoot height at 0.05 mg/L and at 25 degC/20 degC day/night temperature 14 hr photoperiod for 3 days. Type of data set: organism-based. Conditions: in vivo. Put shortly:
as §3

Data set [15] is described as follows: Phytotoxicity against Zea mays (maize) assessed as inhibition of root length at 0.02 mg/L and at 25 degC/20 degC day/night temperature 14 hr photoperiod for 3 days. Type of data set: organism-based. The following applies: in vivo. A digest of the protocol: as §3
The nature of data set [16]: Phytotoxicity against Zea mays (maize) assessed as inhibition of fresh weight at 0.05 mg/L and at 25 degC/20 degC day/night temperature 14 hr photoperiod for 3 days. Type of data set: organism-based. Conditions: in vivo. Put shortly: as §3
Data set [17] is described as follows: Phytotoxicity against Zea mays (maize) assessed as inhibition of seed germination at 0.1 mg/L and at 27 degC in the dark for 3 days. Conditions: in vivo.
In data set [18] the test system is Zea mays. Put plainly: Induction of POD activity in Zea mays (maize) root at 0.05 mg/L measured after 3 days. Type of data set: organism-based. The following applies: in vivo, 72 h. A digest of the protocol:
as §2

A short description of data set [19]: Phytotoxicity against Zea mays (maize) assessed as inhibition of root length at 0.5 mg/L and at 25 degC/20 degC day/night temperature 14 hr photoperiod for 3 days. Type of data set: organism-based. The following applies: in vivo. A digest of the protocol:
as §3

The nature of data set [20]: Phytotoxicity against Zea mays (maize) assessed as inhibition of seed germination at 0.05 mg/L and at 27 degC in the dark for 3 days. The following applies: in vivo.
The nature of data set [21]: Phytotoxicity against Zea mays (maize) assessed as inhibition of fresh weight at 0.5 mg/L and at 25 degC/20 degC day/night temperature 14 hr photoperiod for 3 days. Type of data set: organism-based. Conditions: in vivo. A digest of the protocol:
as §3

A short description of data set [22]: Phytotoxicity against Zea mays (maize) assessed as inhibition of fresh weight at 0.1 mg/L and at 25 degC/20 degC day/night temperature 14 hr photoperiod for 3 days. Type of data set: organism-based. Conditions: in vivo. A digest of the protocol:
as §3

Data set [23] is described as follows: Phytotoxicity against Zea mays (maize) assessed as inhibition of fresh weight at 1 mg/L and at 25 degC/20 degC day/night temperature 14 hr photoperiod for 3 days. Type of data set: organism-based. The following applies: in vivo. A digest of the protocol: as §3
Data set [24] in a line: Phytotoxicity against Zea mays (maize) assessed as inhibition of shoot height at 0.1 mg/L and at 25 degC/20 degC day/night temperature 14 hr photoperiod for 3 days. Type of data set: organism-based. The following applies: in vivo. A digest of the protocol:
as §3

The test system of data set [25] is Zea mays. Description: Induction of POD activity in Zea mays (maize) root at 0.02 mg/L measured after 3 days. Type of data set: organism-based. The following applies: in vivo, 72 h. Put shortly:
as §2

The test system of data set [26] is Zea mays. Description: Induction of POD activity in Zea mays (maize) root at 0.1 mg/L measured after 3 days. Type of data set: organism-based. The following applies: in vivo, 72 h. Put shortly:
as §2

For `CC(Oc1ccc(Cl)cc1Cl)C(=O)O` (racemic) [RAC-DICHLORPROP], the Activity result in data set [1] is “Toxic”; in [2] it was “Non-toxic”; in data set [13] it was “Toxic”; in data set [18], “Toxic”. Also, the inhibition – broadly, the relative decrease from the control value, in per cent – at 72 h, 0.05 mg/L stood at 19.3% in [3], 4.02% in [14], 4.28% in data set [16] and 8.38% in data set [20]. The inhibition at 72 h, 1 mg/L stood at 40.1% in data set [4], 31.1% in data set [5], 31.7% in data set [10] and 39.7% in data set [23]. In addition, the inhibition at 72 h, 0.5 mg/L amounted to 17.6% in [6], 21.4% in data set [9], 36.7% in [19] and 31.3% in [21]. The inhibition at 72 h, 0.02 mg/L in [7] is 2.14%; in data set [11] it was 3.57%; in data set [12] it was 2.75%; in data set [15] it was 12.7%. Also, the inhibition at 72 h, 0.1 mg/L in [8] was 24.5%; in [17] it was 12.2%; in data set [22], 10%; in data set [24], 7.9%.

As for `C[C@@H](Oc1ccc(Cl)cc1Cl)C(=O)O` [(R)-DICHLORPROP], the Activity result in [1], in data set [2], in data set [13] and in data set [25] was “Toxic” throughout. Also, the inhibition at 72 h, 0.05 mg/L in [3] was determined as 23.5%; in data set [14], 5.27%; in data set [16], 14.8%; in data set [20], 10.7%. The inhibition at 72 h, 1 mg/L in data set [4] came to 42%; in [5], 36.7%; in data set [10], 41.4%; in data set [23], 42.7%. Further, the inhibition at 72 h, 0.5 mg/L in data set [6] was 20.7%; in data set [9], 34.9%; in data set [19], 38.4%; in [21], 36.7%. In addition, the inhibition at 72 h, 0.02 mg/L in [7] was 3.52%; in data set [11] it was 6.64%; in data set [12] it was 5.76%; in data set [15], 14.3%. In addition, the inhibition at 72 h, 0.1 mg/L came out at 26.6% in data set [8], 16.1% in [17], 24.6% in [22] and 8.61% in [24].

On to `C[C@H](Oc1ccc(Cl)cc1Cl)C(=O)O` [(S)-DICHLORPROP], for which the Activity entry in data set [1] is reported as “Toxic”; in data set [2], “Non-toxic”; in data set [13] it was “Toxic”; in data set [26] it was “Toxic”. Also, the inhibition at 72 h, 0.05 mg/L in [3] worked out at 17.3%; in data set [14] it was 3.12%; in data set [16] it was 2.94%; in [20] it was 4.75%. Further, the inhibition at 72 h, 1 mg/L in data set [4] amounted to 39.9%; in [5] it was 30.6%; in [10] it was 21.9%; in data set [23] it was 38.1%. Also, the inhibition at 72 h, 0.5 mg/L in [6] worked out at 15.9%; in data set [9] it was 11.4%; in data set [19] it was 34.9%; in [21], 30.2%. Besides, the inhibition at 72 h, 0.02 mg/L worked out at 2.06% in data set [7], 2.1% in data set [11], 2.12% in data set [12] and 11.4% in data set [15]. Moreover, the inhibition at 72 h, 0.1 mg/L in [8] stood at 22.7%; in [17] it was 9.67%; in [22], 9.5%; in [24], 6.28%.
